# Measurements as given in ChEMBL document CHEMBL1156277, “Discovery of N-methyl-4-(4-methoxyanilino)quinazolines as potent apoptosis inducers. Structure-activity relationship of the quinazoline ring” (Bioorg Med Chem Lett, 2010).
# Columns and labels:
# NCI-H1299 = assay: Induction of apoptosis in human H1299 cells assessed as caspase activation; type: functional, cell-based
# Procedure, shortened: (§1)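 Cell- and caspase-based HTS assay in human breast cancer T47D and human non-small cell lung cancer H1299 cells. Caspase-3 activation was read with fluorescent caspase-3 substrates and reported as EC50. Data are the mean of three or more experiments ± SEM.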
# T47D [1] = assay: Selectivity ratio EC50 for human H1299 cells over EC50 for human T47D cells; type: functional
# T47D [2] = assay: Induction of apoptosis in human T47D cells assessed as caspase activation; type: functional, cell-based; procedure, shortened: as §1
# [3] = Inhibition of tubulin polymerization
# [4] = Ratio of AUC in brain to plasma in mouse at 2.5 mg/kg, iv; type: ADME, organism-based; design: dose 2.5 mg/kg, route intravenous; conditions: brain and plasma, read-out: Ratio AUC
# Procedure, shortened: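 Mice got a single intravenous dose. Compound levels in plasma from blood samples and in homogenized whole brain were determined by LC–MS/MS. Brain/plasma ratio was calculated from the areas under the concentration–time curves.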
Structure (SMILES),EC50 (NCI-H1299) [nM],EC50 (T47D [2]) [nM],IC50 [3] [nM],Kp [4],Selectivity ratio (T47D [1])
COc1ccc(N(C)c2nc(C)nc3ccc(NC(C)=O)cc23)cc1,1400,960,,,1.5
COc1ccc(N(C)c2nc(C)nc3cc(N)ccc23)cc1,570,780,2000,,0.73
COc1ccc(N(C)c2nc(C)nc3cc(N=[N+]=[N-])ccc23)cc1,130,110,,,1.2
COc1ccc(N(C)c2nc(C)nc3ccc([N+](=O)[O-])cc23)cc1,130,400,,,0.33
COc1ccc(N(C)c2nc(C)nc3cc([N+](=O)[O-])ccc23)cc1,> 10000,> 10000,,,2
COc1ccc(N(C)c2nccc3ccccc23)cc1,960,600,400,,2
COc1ccc(N(C)c2nnnc3ccccc23)cc1,45,17,,,2
COc1ccc(N(C)c2nc(C)nc3nccnc23)cc1,36,29,,2.1,1.2
COc1ccc(N(C)c2nc(C)nc3ccc(N(C)C)cc23)cc1,1400,450,,,3.1

# Compounds with a lower EC50 (NCI-H1299), results first:
EC50 (NCI-H1299) [nM],EC50 (T47D [2]) [nM],IC50 [3] [nM],Kp [4],Structure (SMILES),Selectivity ratio (T47D [1])
21,15,,1.8,COc1ccc(N(C)c2nc(C)nc3ncccc23)cc1,1.4
26,21,,9.2,COc1ccc(N(C)c2ccnc3ccccc23)cc1,2
8,4,400,,COc1ccc(N(C)c2nc(C)nc3cccc(OC)c23)cc1,2
14,8,,3.6,COc1ccc(N(C)c2nc(C)nc3ccc(N)cc23)cc1,2
7,,2000,,COc1ccc(N(C)c2nc(C)nc3ccccc23)cc1 [VERUBULIN],
